Assay results gathered from unrelated publications.
Protocols differ between the studies behind these lines.
Effect on: cell growth or viability

For `C=CC(=O)Nc1cc(Nc2nc(N3CCOCC3)c3sccc3n2)c(OC)cc1N(C)CCN(C)C`, the IC50 was over 50 µM (NCI-H460; MTT).
With `O=c1c(O)c(-c2cc(O)c(O)c(O)c2)oc2cc(O)cc(O)c12` the IC50 was 30.3 µM (SCaBER; ATP luminescence; 72 h).
With `O=[N+]([O-])c1ccc(Cn2cc(Cn3c4ccccc4c4nc5ccccc5nc43)nn2)cc1` the IC50 was over 100 µM (INS1; MTT; 24 h).
With `C=C(C)C(=O)Nc1ccc(-c2c(-c3ccc(Oc4nccc(C)n4)c(F)c3)c3c(N)ncnc3n2C)cc1` the IC50 was over 10 µM (MDA-MB-453; ATP luminescence; 96 h).
`CC(=O)[C@]1(O)Cc2c(O)c3c(c(O)c2[C@@H](O[C@H]2C[C@H](N)[C@H](O)[C@H](C)O2)C1)C(=O)c1ccccc1C3=O` gave an IC50 of 0.1 µM (GISTT1; resazurin; 72 h).
With `CCC(=O)Nc1cc(Nc2nc(N3CCc4sccc4C3)c3cccnc3n2)c(OC)cc1N1CCOCC1` the IC50 was over 50 µM (NCI-H460; MTT).
For `CCC1=C[C@@H]2CN(C1)Cc1c([nH]c3ccccc13)[C@@](C(=O)OC)(c1cc3c(cc1OC)N(C)[C@H]1[C@@](O)(C(=O)OC)[C@H](OC(C)=O)[C@]4(CC)C=CCN5CC[C@]31[C@@H]54)C2`, the IC50 was 0.23 µM (GISTT1; resazurin; 72 h).
`CC(C)[C@H](N)c1nc2cc(-c3ccnnc3)sc2c(=O)[nH]1` gave an IC50 of 5.97 µM (COLO 205; MTT).
With `COc1ccccc1C(=O)c1cc2c(-c3ccccc3)c(OC)ccc2o1` the IC50 was over 50 µM (L1210; 48 h).
`Nc1nc(F)nc2c1ncn2[C@@H]1O[C@H](COP(=O)(O)O)[C@@H](O)[C@@H]1O` has an IC50 of over 1 µM (GISTT1; resazurin; 72 h).
For `CCN1CCN(c2ccc(Nc3cc(N(C)C(=O)Nc4c(Cl)c(OC)cc(OC)c4Cl)ncn3)cc2)CC1`, the IC50 was over 1 µM (MDA-MB-453; ATP luminescence; 96 h).
The IC50 of `O=C1Nc2ccccc2C(=NO)CCc2ccccc21` is reported as over 380 µM (L6).
`COc1ccc(C(=O)c2cc3c(-c4ccccc4)c(O)ccc3o2)cc1` has an IC50 of 1.3 µM (L1210; 48 h).
`O=C1Nc2ccccc2C(=O)CCc2cc(O)ccc21` has an IC50 of 84 µM (L6).
`COc1c2ccoc2c(OCC=C(C)C)c2oc(=O)ccc12` has an IC50 of over 100 µM (COLO 205; MTT; 72 h).
`COc1cccc(C(=O)c2cc3c(-c4ccccc4)c(OC)ccc3o2)c1` has an IC50 of 10 µM (L1210; 48 h).
For `COc1cc([C@@H]2c3cc4c(cc3[C@@H](O[C@@H]3O[C@@H]5CO[C@@H](c6cccs6)O[C@H]5[C@H](O)[C@H]3O)[C@H]3COC(=O)[C@H]23)OCO4)cc(OC)c1O`, the IC50 was over 1 µM (GISTT1; resazurin; 72 h).
For `N[C@@H](CC(=O)N1CCN(C(c2ccc(F)cc2)c2ccc(F)cc2)CC1)C(=O)N1Cc2ccccc2C1`, the IC50 was 28.3 µM (RS4-11; ATP luminescence; 24 h).
`COc1cccc2c1C(=O)c1c(O)c3c(c(O)c1C2=O)C[C@@](O)(C(=O)CO)C[C@@H]3O[C@H]1C[C@H](N)[C@H](O)[C@H](C)O1` gave an IC50 of 0.31 µM (GISTT1; resazurin; 72 h).
`O=C1Nc2ccc(F)cc2C(=O)CCc2ccccc21` gave an IC50 of 110 µM (L6).
`CCN(CC)CCCC(C)Nc1ccnc2cc(Cl)ccc12` (centres unmarked) has an IC50 of over 1 µM (GISTT1; resazurin; 72 h).
The IC50 of `O=C1Nc2ccc(S(F)(F)(F)(F)F)cc2C(=O)CCc2ccccc21` is reported as 2.8 µM (L6).
`O=C(c1ccccc1)c1cc2c(-c3ccccc3)c(O)ccc2o1` has an IC50 of 37 µM (L1210; 48 h).
With `O=C1CCc2ccccc2CC(=O)c2ccccc2N1` the IC50 was over 380 µM (L6).
For `O=C1c2c(O)ccc(O)c2C(=O)c2c(NCCNCCO)ccc(NCCNCCO)c21`, the IC50 was 0.42 µM (GISTT1; resazurin; 72 h).
With `COc1ccc(/C=C\c2cc(OC)c(OC)c(OC)c2)cc1O` the IC50 was 0.0032 µM (L1210; 48 h).
`O=C1Nc2ccccc2C(=O)CCc2cc(F)ccc21` has an IC50 of 96 µM (L6).
The IC50 of `C=C[C@H]1C[N@@]2CC[C@H]1C[C@@H]2[C@@H](O)c1ccnc2ccc(OC)cc12` is reported as 267 µM (MDCK-II; MTT; 48 h).
With `CC(C)[C@H](N)c1nc2cc(N3CCNCC3)sc2c(=O)[nH]1` the IC50 was over 10 µM (COLO 205; MTT).
`O=C1CCc2ncccc2C(=O)Nc2ccccc21` has an IC50 of 160 µM (L6).
The IC50 of `C[C@@H]1O[C@@H](O[C@H]2C[C@@H](O)[C@]3(CO)[C@H]4[C@H](O)C[C@]5(C)[C@@H](C6=CC(=O)OC6)CC[C@]5(O)[C@@H]4CC[C@]3(O)C2)[C@H](O)[C@H](O)[C@H]1O` is reported as 0.21 µM (GISTT1; resazurin; 72 h).
The IC50 of `Cc1ccc(-c2cc(COCc3ccc(C(C)C)cc3)c3cccnc3c2O)cc1` is reported as 0.9 µM (MDA-MB-453; MTS; 72 h).
`O=C1Nc2ccccc2C(=O)CCCc2ccccc21` has an IC50 of 130 µM (L6).
The IC50 of `CC(C)=CCC/C(C)=C/COc1ccc2ccc(=O)oc2c1` is reported as 63.1 µM (COLO 205; MTT; 72 h).
For `O=c1c(O[C@@H]2O[C@H](CO)[C@@H](O)[C@H](O)[C@H]2O)c(-c2ccc(O)c(O)c2)oc2cc(O)cc(O)c12`, the IC50 was 8.66 µM (SCaBER; ATP luminescence; 72 h).
For `COc1cc(OC)cc(C(=O)c2cc3c(-c4ccccc4)c(OC)ccc3o2)c1`, the IC50 was over 50 µM (L1210; 48 h).
`CC(C)C[C@H](NC(=O)[C@H](Cc1ccccc1)NC(=O)c1cnccn1)B(O)O` gave an IC50 of 0.053 µM (NCI-H1838; ATP luminescence).
`CC(C)[C@@H](N)c1nc2cc(-c3ccncc3F)sc2c(=O)[nH]1` gave an IC50 of 1.19 µM (COLO 205; MTT).
